Values after ≈ are worked out from the molar mass of the structure shown.

Test [1] in a line: Selectivity index, ratio of IC50 for african green monkey Vero cells to MIC for Mycobacterium tuberculosis H37Rv ATCC 27294. It counts as functional.
In the next test the test system is Vero. Briefly: Cytotoxicity against african green monkey Vero cells after 48 hrs by MTT assay. It counts as cell-based. As to conditions: Chlorocebus sabaeus. In short, it runs like this:
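Vero cells were exposed to compound. The IC50 was taken as the concentration inhibiting 50% of growth relative to an untreated control.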

Test [2] concerns Mycobacterium tuberculosis. The test is described as follows: Antimycobacterial activity against Mycobacterium tuberculosis H37Rv ATCC 27294 after 7 days by microplate Alamar blue assay. It counts as functional. As to conditions: H37Rv ATCC 27294, 168 h. In short, it runs like this:
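Run in 96-well plates against M. tuberculosis H37Rv using the Alamar Blue read-out. The MIC was taken as the lowest concentration giving >90% growth inhibition.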

Take `Cc1ncccc1Nc1cc2nc3ccccc3n(-c3ccc(Cl)cc3)c-2c/c1=N\C(C)C`: the “Selectivity Index” value in test [1] is 1164. The IC50 in the test with Vero is greater than 64 µg/mL. In addition, 0.055 µg/mL (≈ 0.121 µM) was the least that counted as inhibitory in test [2] (MIC).

On to `Cc1ncccc1Nc1cc2nc3ccccc3n(-c3ccc(Cl)cc3)c-2c/c1=N\C1CCOCC1`, for which the “Selectivity Index” value in test [1] came out at 163. The compound further returned an IC50 in the test with Vero of 27.4 µg/mL (≈ 55.3 µM). In addition, the MIC in test [2] came out at 0.168 µg/mL (≈ 0.339 µM).

For the compound `Cc1ccc(Nc2cc3nc4ccccc4n(-c4ccc(Cl)cc4)c-3c/c2=N\C(C)C)cn1`, the “Selectivity Index” value in test [1] is recorded as 118. The compound further gave an IC50 with Vero of 7.09 µg/mL (≈ 15.6 µM). In addition, in test [2], it took 0.06 µg/mL (≈ 0.132 µM) to inhibit growth (MIC).

Regarding `Cc1ccc(Nc2cc3nc4ccccc4n(-c4ccc(Cl)cc4)c-3c/c2=N\C2CCOCC2)cn1`, the “Selectivity Index” value in test [1] is listed as 324. Besides, 9.73 µg/mL (≈ 19.6 µM) corresponded to half-maximal inhibition in the test on Vero (IC50). In test [2], the lowest concentration to inhibit growth (MIC) was 0.03 µg/mL (≈ 0.0605 µM).

`Clc1ccc(-n2c3c/c(=N\C4CCOCC4)c(Nc4cncc(Br)c4)cc-3nc3ccccc32)cc1`: the “Selectivity Index” value in test [1] is 1778. For the same compound, the half-maximal inhibitory concentration (IC50) in the test with Vero is greater than 64 µg/mL. It took 0.036 µg/mL (≈ 0.0642 µM) to inhibit growth in test [2] (MIC).

On to `COC1CCC(/N=c2\cc3n(-c4ccc(Cl)cc4)c4ccccc4nc-3cc2Nc2cncc(Br)c2)CC1` (centres undefined), for which the “Selectivity Index” value in test [1] is recorded as 1231. In the test with Vero, this compound showed an IC50 greater than 64 µg/mL. Moreover, in test [2], the lowest concentration to inhibit growth (MIC) was 0.052 µg/mL (≈ 0.0883 µM).

In the case of `COc1ncccc1Nc1cc2nc3ccccc3n(-c3ccc(F)cc3)c-2c/c1=N\C1CCOCC1`, the “Selectivity Index” value in test [1] turned out to be 1641. The same compound had an IC50 with Vero greater than 64 µg/mL. Further, in test [2], the MIC worked out at 0.039 µg/mL (≈ 0.0787 µM).

Turning to `Cc1ncccc1Nc1cc2nc3ccccc3n(-c3ccc(F)cc3)c-2c/c1=N\C(C)C`, in test [1], the “Selectivity Index” value amounted to 449. In addition, in the test on Vero, the IC50 is 14.4 µg/mL (≈ 32.8 µM). The compound further had a minimum inhibitory concentration (MIC) in test [2] of 0.032 µg/mL (≈ 0.0731 µM).

In the case of `Cc1ccc(Nc2cc3nc4ccccc4n(-c4ccc(F)cc4)c-3c/c2=N\C(C)C)cn1`, the “Selectivity Index” value in test [1] was 131. The IC50 in the test on Vero was 7.88 µg/mL (≈ 18 µM). The compound also displayed an MIC in test [2] of 0.06 µg/mL (≈ 0.137 µM).

For the compound `Cc1ccc(Nc2cc3nc4ccccc4n(-c4ccc(F)cc4)c-3c/c2=N\C2CCOCC2)cn1`, the “Selectivity Index” value in test [1] turned out to be 112. In addition, the IC50 with Vero was found to be 14 µg/mL (≈ 29.3 µM). Besides, in test [2], inhibition of growth (MIC) required 0.125 µg/mL (≈ 0.261 µM).

On to `COC1CCC(/N=c2\cc3n(-c4ccc(F)cc4)c4ccccc4nc-3cc2Nc2ccc(C)nc2)CC1` (centres undefined), for which the “Selectivity Index” value in test [1] is 1067. In the test with Vero, this compound yielded an IC50 greater than 64 µg/mL. In addition, in test [2], the MIC came out at 0.06 µg/mL (≈ 0.118 µM).

Take `Cc1ncccc1Nc1cc2nc3ccccc3n(-c3ccc(C(F)(F)F)cc3)c-2c/c1=N\C(C)C`: the “Selectivity Index” value in test [1] is 4571. The IC50 in the test on Vero is greater than 64 µg/mL. Also, the MIC in test [2] worked out at 0.014 µg/mL (≈ 0.0287 µM).

On to `COC1CCC(/N=c2\cc3n(-c4ccc(C(F)(F)F)cc4)c4ccccc4nc-3cc2Nc2cccnc2C)CC1` (centres undefined), for which, in test [1], the “Selectivity Index” value is given as 5818. In the test with Vero, this compound gave an IC50 greater than 64 µg/mL. Besides, it took 0.011 µg/mL (≈ 0.0197 µM) to inhibit growth in test [2] (MIC).

Consider `Cc1ccc(Nc2cc3nc4ccccc4n(-c4ccc(C(F)(F)F)cc4)c-3c/c2=N\C(C)C)cn1`, for which the “Selectivity Index” value in test [1] came to 1147. Also, half-maximal inhibition in the test with Vero (IC50) was put at 34.4 µg/mL (≈ 70.6 µM). The same compound registered an MIC in test [2] of 0.03 µg/mL (≈ 0.0615 µM).

For `Clc1ccc(-n2c3c/c(=N\C4CCOCC4)c(Nc4cccnc4)cc-3nc3ccccc32)cc1`, the “Selectivity Index” value in test [1] amounted to 83. In the test with Vero, this compound had an IC50 of 2.5 µg/mL (≈ 5.19 µM). This compound returned an MIC in test [2] of 0.03 µg/mL (≈ 0.0622 µM).

As for `COC1CCC(/N=c2\cc3n(-c4ccc(Cl)cc4)c4ccccc4nc-3cc2Nc2cccnc2)CC1` (centres undefined), the “Selectivity Index” value in test [1] worked out at 401. Moreover, it took 12 µg/mL (≈ 23.6 µM) to reach half-maximal inhibition in the test with Vero (IC50). The MIC in test [2] came out at 0.03 µg/mL (≈ 0.0588 µM).

On to `CN1CCC(/N=c2\cc3n(-c4ccc(Cl)cc4)c4ccccc4nc-3cc2Nc2cccnc2)CC1`, for which the “Selectivity Index” value in test [1] is 45. Moreover, the IC50 in the test on Vero amounted to 5.58 µg/mL (≈ 11.3 µM). The compound further displayed an MIC in test [2] of 0.125 µg/mL (≈ 0.253 µM).

With `CC(C)CN1CCC(/N=c2\cc3n(-c4ccc(Cl)cc4)c4ccccc4nc-3cc2Nc2cccnc2)CC1`, the “Selectivity Index” value in test [1] amounted to 60. The IC50 in the test with Vero was found to be 15.1 µg/mL (≈ 28 µM). Inhibition of growth in test [2] (MIC) required 0.25 µg/mL (≈ 0.465 µM).

With `Clc1ccc(-n2c3c/c(=N\CCN4CCOCC4)c(Nc4cccnc4)cc-3nc3ccccc32)cc1`, in test [1], the “Selectivity Index” value amounted to 16. The compound further had an IC50 with Vero of 4.02 µg/mL (≈ 7.87 µM). Also, the MIC in test [2] worked out at 0.25 µg/mL (≈ 0.489 µM).

With `Fc1ccc(-n2c3c/c(=N\C4CCOCC4)c(Nc4cccnc4)cc-3nc3ccccc32)cc1`, in test [1], the “Selectivity Index” value worked out at 123. Also, in the test on Vero, the IC50 was 7.36 µg/mL (≈ 15.8 µM). Further, inhibition of growth in test [2] (MIC) required 0.06 µg/mL (≈ 0.129 µM).

On to `COC1CCC(/N=c2\cc3n(-c4ccc(F)cc4)c4ccccc4nc-3cc2Nc2cccnc2)CC1` (centres undefined), for which the “Selectivity Index” value in test [1] turned out to be 533. Also, in the test with Vero, the IC50 is greater than 64 µg/mL. The same compound showed an MIC in test [2] of 0.12 µg/mL (≈ 0.243 µM).

For the compound `CN1CCC(/N=c2\cc3n(-c4ccc(F)cc4)c4ccccc4nc-3cc2Nc2cccnc2)CC1`, the “Selectivity Index” value in test [1] came out at 26. This compound came in with an IC50 with Vero of 6.44 µg/mL (≈ 13.5 µM). For the same compound, in test [2], the MIC came to 0.25 µg/mL (≈ 0.522 µM).

As to `CC(C)CN1CCC(/N=c2\cc3n(-c4ccc(F)cc4)c4ccccc4nc-3cc2Nc2cccnc2)CC1`, the “Selectivity Index” value in test [1] is 242. Further, the IC50 in the test on Vero came out at 30.3 µg/mL (≈ 58.1 µM). This compound also yielded an MIC in test [2] of 0.125 µg/mL (≈ 0.24 µM).
